From ChEMBL document CHEMBL1131108, “Phenothiazine inhibitors of trypanothione reductase as potential antitrypanosomal and antileishmanial drugs” (J Med Chem, 1998)

Legend:
Mus musculus [1] = species: Mus musculus; assay: Effective dose against Trypanosoma cruzi (Trypanosoma cruzi) trypomastigotes in mouse peritoneal macrophages; type: functional; settings: read-out: ED50 (the source's name)
Mus musculus [2] = species: Mus musculus; assay: Effective dose against Trypanosoma uM; type: functional
Mus musculus [3] = species: Mus musculus; assay: Effective dose against Leishmania donovani (Leishmania donovani) amastigotes in mouse peritoneal macrophages; type: functional; settings: read-out: ED50 (the source's name)
Method in brief: (§1)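 Mouse peritoneal macrophages kept on chamber slides in RPMI 1640 with 10% heat-inactivated foetal calf serum, 37 °C, 5% CO2, and infected with L. donovani MHOM/ET/69/L82 amastigotes taken from infected hamster spleens. After 24 h, compounds were added in a 3-fold dilution series in quadruplicate for 5 days. Slides were methanol-fixed and Giemsa-stained, then scored for the proportion of infected macrophages.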

Trypanothione reductase [4] = target: T1, Trypanothione reductase (Trypanosoma cruzi, UniProt P28593); assay: Inhibitory activity against recombinant Trypanosoma cruzi (Trypanosoma cruzi) Trypanothione reductase; settings: read-out: I50
Method in brief: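 Recombinant T. cruzi TR, overexpressed in E. coli JM109 and homogeneous by SDS-PAGE, was used at about 0.3 µg/mL. Assay at 25 °C in 0.02 M HEPES pH 7.25 with 0.15 M KCl, 1 mM EDTA, 0.12 mM trypanothione disulfide and 0.1 mM NADPH, read at 340 nm. I50 came from nonlinear least-squares fitting of velocity versus inhibitor concentration using the linear competitive inhibition equation.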

[5] = target: T2, Glutathione reductase, mitochondrial (Homo sapiens, UniProt P00390); assay: Inhibitory activity against human erythrocyte glutathione reductase; '*' indicates No inhibition
T2 sequence (P00390 whole entry): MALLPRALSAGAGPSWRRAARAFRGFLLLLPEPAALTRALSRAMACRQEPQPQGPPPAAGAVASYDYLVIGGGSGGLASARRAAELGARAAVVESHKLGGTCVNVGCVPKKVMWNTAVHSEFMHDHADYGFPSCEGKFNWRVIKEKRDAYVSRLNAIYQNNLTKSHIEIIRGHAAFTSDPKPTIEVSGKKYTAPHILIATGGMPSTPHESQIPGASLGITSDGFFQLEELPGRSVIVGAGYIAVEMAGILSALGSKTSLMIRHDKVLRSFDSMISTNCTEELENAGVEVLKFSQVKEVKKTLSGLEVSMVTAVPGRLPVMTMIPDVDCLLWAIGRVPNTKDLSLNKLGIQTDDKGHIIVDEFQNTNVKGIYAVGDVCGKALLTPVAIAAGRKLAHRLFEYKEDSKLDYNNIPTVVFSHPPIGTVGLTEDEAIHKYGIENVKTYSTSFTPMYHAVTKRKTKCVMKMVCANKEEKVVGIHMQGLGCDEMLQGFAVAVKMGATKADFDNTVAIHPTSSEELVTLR
Method in brief: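 Enzyme was isolated from human erythrocytes and assayed spectrophotometrically at 340 nm under literature conditions. Compounds were tested up to 1 mM, or 0.1 mM where solubility was limited.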

Trypanosoma brucei [6] = assay: Effective dose against Trypanosoma brucei) bloodstream form trypomastigotes; settings: read-out: ED50 (the source's name)
Mus musculus [7] = species: Mus musculus; assay: Effective dose against Trypanosoma […]) trypomastigotes in mouse peritoneal macrophages; type: functional; settings: read-out: ED50 (the source's name)
Trypanosoma brucei [8] = assay: Effective dose against Trypanosoma brucei) bloodstream form trypomastigotes in HMI-9 medium; settings: read-out: ED50 (the source's name)
Trypanothione reductase [9] = target: T1, Trypanothione reductase; assay: Inhibitory activity against recombinant Trypanosoma cruzi (Trypanosoma cruzi) Trypanothione reductase (linear competitive type)
Mus musculus [10] = species: Mus musculus; assay: Effective dose against Leishmania donovani (Leishmania donovani) amastigotes in mouse peritoneal macrophages; Range is 10-30 uM; type: functional; settings: read-out: ED50 (the source's name); method in brief: as §1
Mus musculus [11] = species: Mus musculus; assay: Effective dose against Trypanosoma cruzi (Trypanosoma cruzi) trypomastigotes in mouse peritoneal macrophages; Toxic to the macrophages; type: functional, organism-based
Method in brief: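 T. cruzi (MHOM/BR/00/Y) trypomastigotes from infected L6 rat myoblast cultures infect mouse peritoneal macrophages at 5 parasites:1 macrophage, 37 °C, 5% CO2/air. Compounds in fresh medium 24 h post-infection, 3-fold dilutions, quadruplicate, 3 days. Cultures fixed, Giemsa-stained; proportion of infected macrophages scored.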

Mus musculus [12] = species: Mus musculus; assay: Effective dose against Leishmania donovani (Leishmania donovani) amastigotes in mouse peritoneal macrophages; Toxic to the macrophages; type: functional, organism-based
Method in brief: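 Mouse peritoneal macrophages in RPMI 1640 + 10% heat-inactivated FCS, 37 °C, 5% CO2, infected with L. donovani (MHOM/ET/69/L82) amastigotes from infected hamster spleens. Compounds added 24 h post-infection in 3-fold dilutions, quadruplicate, for 5 days. Slides methanol-fixed, Giemsa-stained; proportion of infected macrophages scored.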

Mus musculus [13] = species: Mus musculus; assay: Effective dose against […]; Toxic to the macrophages; type: functional
Trypanothione reductase [14] = target: T1, Trypanothione reductase; assay: Inhibitory activity against recombinant Trypanosoma cruzi (Trypanosoma cruzi) Trypanothione reductase; No inhibition at 1000 uM
Trypanosoma brucei [15] = assay: Effective dose against Trypanosoma brucei) bloodstream form trypomastigotes; <3, >1; settings: read-out: ED50 (the source's name)
Mus musculus [16] = species: Mus musculus; assay: Effective dose against Trypanosoma cruzi (Trypanosoma cruzi) trypomastigotes in mouse peritoneal macrophages; Range is 10-30 uM; type: functional; settings: read-out: ED50 (the source's name)

T1 sequence (P28593 whole entry): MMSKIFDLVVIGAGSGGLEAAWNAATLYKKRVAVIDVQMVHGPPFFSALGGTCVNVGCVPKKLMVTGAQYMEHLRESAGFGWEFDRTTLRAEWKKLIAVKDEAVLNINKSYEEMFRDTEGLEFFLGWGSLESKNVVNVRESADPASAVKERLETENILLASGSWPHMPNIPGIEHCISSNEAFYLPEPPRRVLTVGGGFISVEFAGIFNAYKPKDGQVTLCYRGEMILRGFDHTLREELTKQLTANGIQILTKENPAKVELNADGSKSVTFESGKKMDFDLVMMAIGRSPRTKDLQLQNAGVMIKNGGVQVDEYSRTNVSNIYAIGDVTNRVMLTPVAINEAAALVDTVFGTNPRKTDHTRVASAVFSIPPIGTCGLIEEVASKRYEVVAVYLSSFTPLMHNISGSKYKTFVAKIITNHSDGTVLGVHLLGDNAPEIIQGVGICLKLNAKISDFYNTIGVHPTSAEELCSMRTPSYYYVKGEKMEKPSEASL

| SMILES | EC50 (Mus musculus [1]) [µM] | EC50 (Mus musculus [3]) [µM] | IC50 (Trypanothione reductase [4]) [µM] | I50 [5] | further results |
| --- | --- | --- | --- | --- | --- |
| CO/N=C(/C)c1ccc2c(c1)N(CCCN(C)C)c1ccccc1S2 | > 30 | > 30 | 351 |  | ED50 (Mus musculus [2]): 10 µM |
| CN(C)C(C)(C)CN1c2ccccc2Sc2ccccc21 |  |  | 1180 | Not Active |  |
| CN(C)CCCN1c2ccccc2Sc2ccc(C(N)=O)cc21 |  |  | 458 | Not Active |  |
| CCN(CC)CCCC(=O)N1c2ccccc2Sc2ccc(Cl)cc21 |  |  | 320 |  |  |
| CCN(CC)CCN1c2ccccc2Sc2ccc(Cl)cc21 |  |  | 81.3 | Not Active |  |
| CC(=O)c1ccc2c(c1)N(CCCN(C)C)c1cc(C(C)=O)ccc1S2 | > 30 | > 30 | 472 |  | ED50 (Mus musculus [2]): 10 µM |
| CN(C)CCCN1c2ccccc2Sc2c(Cl)cccc21 | 29.5 | 48.4 | 765 | Not Active | EC50 (Trypanosoma brucei [6]): 3.01 µM |
| C/C(=N\OCc1ccccc1)c1ccc2c(c1)N(CCCN(C)C)c1cc(Cl)ccc1S2 | > 30 | 6.78 | 199 |  | EC50 (Mus musculus [7]): 3500 nM |
| CNCCCN1c2ccccc2Sc2ccc(Cl)cc21 [NOR1-CHLORPROMAZINE] |  |  | 126 | Not Active |  |
| CCCC(=O)N1c2ccccc2Sc2ccc(Cl)cc21 | > 30 | > 30 | 95 |  | EC50 (Trypanosoma brucei [8]): > 30 µM |
| CC(CN(C)C)CN1c2ccccc2Sc2ccccc21 (stereo not given) [METHYLPROMAZINE] |  |  | 249 | Not Active | Ki (Trypanothione reductase [9]): 127 µM |
| O=C(O)CCC(=O)N1c2ccccc2Sc2ccc(Cl)cc21 |  |  | 1480 |  |  |
| O=C(CCC(=O)N1c2ccccc2Sc2ccc(Cl)cc21)NCc1ccccc1 | > 30 | > 30 | 188 |  | EC50 (Trypanosoma brucei [8]): > 30 µM |
| N=C(N)CCN1c2ccccc2Sc2ccccc21 |  |  | 992 |  |  |
| CNCCCN1c2ccccc2Sc2ccccc21 |  |  | 1030 | Not Active |  |
| CC(=O)c1ccc2c(c1)N(C(C)=O)c1cc(Cl)ccc1S2 | > 30 | > 30 | 402 |  | EC50 (Trypanosoma brucei [8]): > 30 µM |
| CCCCCC(=O)c1ccc2c(c1)N(CCCN(C)C)c1ccccc1S2 |  |  | 171 |  | EC50 (Trypanosoma brucei [8]): > 30 µM |
| CC(=O)c1ccc2c(c1)N(CCCN(C)C)c1cc(Cl)ccc1S2 | > 30 | 12.1 | 175 |  | EC50 (Trypanosoma brucei [8]): 1.29 µM |
| CCN(CC)CCCCCC(=O)N1c2ccccc2Sc2ccc(Cl)cc21 |  |  | 457 |  |  |
| CN(C)CCCN1c2ccccc2Sc2ccc(C(F)(F)F)cc21 [TRIFLUPROMAZINE] |  |  | 110 | Not Active | EC50 (Trypanosoma brucei [6]): 3.2 µM; Ki (Trypanothione reductase [9]): 30.2 µM |
| CC(=O)c1ccc2c(c1)N(C(C)=O)c1ccccc1S2 |  |  | 2810 | Not Active |  |
| CCCC(=O)c1ccc2c(c1)N(CCCN(C)C)c1ccccc1S2 | > 30 |  | 301 |  | EC50 (Trypanosoma brucei [8]): 3.26 µM; EC50 (Mus musculus [10]): 10 µM |
| O=C(CNc1ccccc1)N1c2ccccc2Sc2ccc(Cl)cc21 |  |  | 256 |  |  |
| CN1CCN(CCCN2c3ccccc3Sc3ccc(C(F)(F)F)cc32)CC1 [TRIFLUOPERAZINE] |  |  | 72 | Not Active | Ki (Trypanothione reductase [9]): 23 µM |
| CC(=O)c1ccc2c(c1)N(CCCN(C)C)c1ccccc1S2 [ACEPROMAZINE] |  |  | 502 |  | ED50 (Mus musculus [11]): Toxic; EC50 (Trypanosoma brucei [8]): 6.42 µM; ED50 (Mus musculus [12]): Toxic |
| O=C(CCl)N1c2ccccc2Sc2ccc(Cl)cc21 |  |  | 862 |  |  |

| SMILES | EC50 (Mus musculus [1]) [µM] | EC50 (Mus musculus [3]) [µM] | IC50 (Trypanothione reductase [4]) [µM] | I50 [5] | further results |
| --- | --- | --- | --- | --- | --- |
| CC(=O)N1c2ccccc2Sc2ccc(C(=O)CCl)cc21 |  |  | 436 |  |  |
| CCN(CC)CC(=O)N1c2ccccc2Sc2ccc(Cl)cc21 |  |  | 829 |  |  |
| CCCN1CCN(CCCN2c3ccccc3Sc3ccc(Cl)cc32)CC1 |  |  | 95.5 | Not Active | Ki (Trypanothione reductase [9]): 18.7 µM |
| C/C(=N/OCc1ccccc1)c1ccc2c(c1)N(CCCN(C)C)c1ccccc1S2 | > 30 | 16.5 | 204 |  | EC50 (Mus musculus [7]): 1560 nM |
| O=C(CCC(=O)N1c2ccccc2Sc2ccc(Cl)cc21)NNc1ccccc1 |  | 34.2 | 151 |  | ED50 (Mus musculus [13]): Toxic; EC50 (Trypanosoma brucei [8]): 15.2 µM |
| CC(=O)c1ccc2c(c1)N(C(C)=O)c1cc(C(C)=O)ccc1S2 | > 30 | > 30 | 49.1 |  | EC50 (Trypanosoma brucei [8]): > 30 µM |
| CC(CN1c2ccccc2Sc2ccccc21)N(C)C (stereo not given) [PROMETHAZINE] |  |  | 271 | Not Active | Ki (Trypanothione reductase [9]): 216 µM |
| c1ccc2c(c1)Nc1ccccc1S2 [PHENOTHIAZINE] |  |  |  |  | I50 (Trypanothione reductase [14]): No inhibition |
| NCCCN1c2ccccc2Sc2ccccc21 | 54.9 | 3.3 | 1410 | Not Active | EC50 (Trypanosoma brucei [6]): 3.83 µM |
| CCN(CC)CCC(=O)N1c2ccccc2Sc2ccc(Cl)cc21 [CHLORACYZINE] |  |  | 802 |  |  |
| CN(C)CCCN1c2ccccc2Sc2ccc(CN)cc21 |  |  | 219 |  | ED50 (Mus musculus [11]): Toxic; EC50 (Trypanosoma brucei [8]): 0.37 µM; ED50 (Mus musculus [12]): Toxic |
| CN(C)CCN1c2ccccc2Sc2ccc(Cl)cc21 [CHOLRPHENETHAZINE] |  |  | 150 | Not Active |  |
| NCCCN1c2ccccc2Sc2ccc(Cl)cc21 [NOR2-CHLORPROMAZINE] | 5.9 | 10 | 139 | Not Active | EC50 (Trypanosoma brucei [15]): < 3000 nM |
| CN(C)CCCN1c2ccccc2Sc2ccc(Cl)cc21 [CHLORPROMAZINE] | > 10 | 4.9 | 35.4 | Not Active | EC50 (Trypanosoma brucei [6]): 3.69 µM; Ki (Trypanothione reductase [9]): 10.8 µM |
| O=C(CBr)N1c2ccccc2Sc2ccc(Cl)cc21 |  | 5.97 | 251 |  | EC50 (Trypanosoma brucei [8]): 0.97 µM; EC50 (Mus musculus [16]): 10 µM |
| N=C(N)CCN1c2ccccc2Sc2ccc(Cl)cc21 |  |  | 307 |  |  |
| CCC(=O)c1ccc2c(c1)N(CCCN(C)C)c1ccccc1S2 | > 30 | > 30 | 357 |  | EC50 (Trypanosoma brucei [8]): 10.1 µM |
| CN(C)CCCN1c2ccccc2Sc2ccc(/C=N/O)cc21 |  | > 30 | 145 |  | EC50 (Trypanosoma brucei [8]): 7.35 µM; EC50 (Mus musculus [16]): 10 µM |
| OCCN1CCN(CCCN2c3ccccc3Sc3ccc(C(F)(F)F)cc32)CC1 [FLUPHENAZINE] | > 30 | > 30 | 73.7 | Not Active | EC50 (Trypanosoma brucei [6]): > 30 µM; Ki (Trypanothione reductase [9]): 21.2 µM |
| CN(C)CCCN1c2ccccc2Sc2ccc(CO)cc21 |  |  | 1190 | Not Active |  |
| CN(C)CCCN1c2ccccc2Sc2ccccc21 [PROMAZINE] |  |  | 108 | Not Active | Ki (Trypanothione reductase [9]): 59.1 µM |
| CN(C)CCCN1c2ccccc2Sc2ccc(COc3ccc(C(C)(C)C)cc3)cc21 | > 30 | > 30 | 161 | Not Active | EC50 (Trypanosoma brucei [6]): > 30 µM |
| CN(C)CCCN1c2ccccc2Sc2ccc(C(=O)O)cc21 |  |  | 3910 | Not Active |  |
| CN(C)CCCN1c2ccccc2[S+]([O-])c2ccc(Cl)cc21 (stereo not given) [CHLOROPROMAZINE SULFOXIDE] |  |  | 76.6 | Not Active |  |
| COC(=O)c1ccc2c(c1)N(CCCN(C)C)c1ccccc1S2 |  |  | 348 | Not Active |  |
